The list is not random: actives were taken first. Their share in the collection is about 1.9%.
PLC-gamma1 inh = blocks human PLC-gamma1 enzyme activity | purified PLC-gamma1, fluorogenic substrate, fluorescence | inhibition, % at 12.2 µM | 370,000 tested, 0.84% active; in the data active = inhibition above about 9.5%
PLCb3 inh = inhibitors of human phospholipase C beta3. AID 720704. 370,000 tested, 0.18% active. inhibition, % at 12.2 µM. Q01970. Purified PLC-beta3, fluorogenic substrate, fluorescence;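 also: 0% = median of compound wells on plate and 100% = full blocker control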
Target sequence (Q01970 whole entry, looked up): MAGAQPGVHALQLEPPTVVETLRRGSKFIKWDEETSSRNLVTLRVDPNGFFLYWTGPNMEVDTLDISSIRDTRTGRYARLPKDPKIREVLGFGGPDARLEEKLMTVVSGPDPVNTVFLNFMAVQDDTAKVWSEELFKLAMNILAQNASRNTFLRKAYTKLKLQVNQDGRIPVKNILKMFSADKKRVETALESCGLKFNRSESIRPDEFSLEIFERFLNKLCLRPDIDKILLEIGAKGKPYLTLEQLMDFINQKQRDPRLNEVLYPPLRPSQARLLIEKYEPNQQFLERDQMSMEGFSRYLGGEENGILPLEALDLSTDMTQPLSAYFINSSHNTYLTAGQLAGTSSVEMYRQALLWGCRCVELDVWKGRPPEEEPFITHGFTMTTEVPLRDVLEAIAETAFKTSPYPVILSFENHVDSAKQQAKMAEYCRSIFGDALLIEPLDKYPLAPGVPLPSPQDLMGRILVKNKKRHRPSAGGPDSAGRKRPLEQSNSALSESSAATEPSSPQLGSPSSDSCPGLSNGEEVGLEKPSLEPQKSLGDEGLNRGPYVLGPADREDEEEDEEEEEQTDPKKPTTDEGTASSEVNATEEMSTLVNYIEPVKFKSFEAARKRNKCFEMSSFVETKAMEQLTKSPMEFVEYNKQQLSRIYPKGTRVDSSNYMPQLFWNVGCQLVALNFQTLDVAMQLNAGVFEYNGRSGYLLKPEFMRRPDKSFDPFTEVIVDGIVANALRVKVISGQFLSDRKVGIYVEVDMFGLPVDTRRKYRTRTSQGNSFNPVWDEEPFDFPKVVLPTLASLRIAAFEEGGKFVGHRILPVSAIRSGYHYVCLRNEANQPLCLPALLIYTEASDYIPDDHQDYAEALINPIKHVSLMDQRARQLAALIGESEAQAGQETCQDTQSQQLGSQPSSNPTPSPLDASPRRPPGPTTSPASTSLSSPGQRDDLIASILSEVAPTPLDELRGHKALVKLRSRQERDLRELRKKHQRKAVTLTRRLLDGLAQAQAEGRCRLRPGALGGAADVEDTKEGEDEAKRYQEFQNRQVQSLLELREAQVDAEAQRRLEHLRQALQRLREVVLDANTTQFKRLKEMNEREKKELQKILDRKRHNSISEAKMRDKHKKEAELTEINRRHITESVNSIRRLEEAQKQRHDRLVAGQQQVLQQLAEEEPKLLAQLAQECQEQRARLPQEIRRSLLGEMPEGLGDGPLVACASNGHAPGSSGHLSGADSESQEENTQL
ASAP1 inh = inhibitors of human ASAP1 ArfGAP activity; ASAP1-stimulated ARF1 GTP hydrolysis, GDP FP detection; inhibition, % at 16.5 µM; Q9ULH1; 360,000 tested, 0.19% active; AID 624377; in the data active = inhibition above about 25%;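 also: 0% = vehicle with enzyme and substrate and 100% = no enzyme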
ARFGAP1 inhibitor = inhibits rat ARF GTPase activating protein 1; Q62848; Arfgap1-stimulated ARF1 GTP hydrolysis, GDP FP detection; inhibition, % at 16.5 µM; 360,000 tested, 0.26% active; AID 651572;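 active = inhibition above a per-plate limit, mean inhibition of low control wells plus 3 SD, cut at about 25% in these data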;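 also: 0% = DMSO wells with enzyme and 100% = wells lacking Arfgap1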
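Assay system: purified rat His6-Arfgap1 residues 1-136 (GAP domain); Reagent: human Δ17 ARF1 bound to GTP; Dosing: 16.5 µM single point, 1.26% DMSO; Times: GTP hydrolysis reaction 2 h at 25 °C; Signal: FP, GDP Alexa 633 tracer displaced from anti-GDP antibody, 620/688 nm; Measure: % inhibition from polarization.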
HGIII-sPLA2 inh = Inhibits HGIII-sPLA2 liposome hydrolysis, primary screen | Q9NZ20 | QFRET BODIPY PC-A2 liposome hydrolysis, fluorescence | inhibition, % at 12.2 µM | 370,000 tested, 0.56% active | AID 743126;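 active = inhibition above mean plus 3 SD of compounds lying within the high and low control bounds, cut at about 19% in these data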;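 also: 0% = median of test compound wells and 100% = no enzyme DMSO wells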
PLCg1 ctr = inhibits human PLC-gamma1 in PLC-beta3 counter-screen; shares compounds with PLC-gamma1 inh; purified PLC-gamma1, fluorogenic substrate, fluorescence; inhibition, % at 12.3 µM; 3,300 tested, 3.1% active; AID 743258; in the data active = inhibition above about 9.5%
PLCbeta3 conf = human PLC-beta3 inhibition, confirmation; shares compounds with PLC-gamma1 inh; purified PLC-beta3, fluorogenic substrate fluorescence; inhibition, % at 12.3 µM; 3,300 tested, 1% active; AID 743261
Starred values were filed as active, the others as inactive; . = no result shown. Rule as the data show it, unless noted: active = inhibition above about 11%; inactive = the rest.

SMILES	PLC-gamma1 inh	PLCb3 inh	ASAP1 inh	ARFGAP1 inhibitor	HGIII-sPLA2 inh	PLCg1 ctr	PLCbeta3 conf
COc1ccc(CNC(=O)C2(C)Cc3c(-c4cccc(C(N)=O)c4)ccnc3O2)cc1OC (stereo not given)	10.3*	3.4	5.8	-2.0	0.2	-4.0	-2.3
CC(C)Cn1c(SCC(=O)N2CCCc3ccccc32)nc2ccccc2c1=O	11.0*	-0.9	5.5	-17.4	2.6	1.0	1.2
CCOC(=O)c1cnn(-c2nc(-c3ccccc3F)cs2)c1C(F)(F)F	9.8*	8.5	14.4	-3.2	0.1	-101.7	-96.1
CCOc1ccc(-n2c(SCC(=O)NCc3ccco3)nc3c(c2=O)SCC3)cc1	1.7	-0.3	9.0	20.2	2.9	.	.
C=CCOC(=O)CN1C(=O)c2ccccc2C1=O	9.2	11.6*	-2.2	-1.8	5.5	1.9	3.5
Cc1nc(N2CCOCC2)[nH]c(=O)c1[N+](=O)[O-]	12.9*	-2.4	0.7	1.3	1.0	0.5	1.8
Cn1cccc1CC(=O)N/N=C/c1ccc(Cl)cc1	-1.2	-5.7	-1.9	4.0	0.1	.	.
COc1cc(S(=O)(=O)Nc2ccccc2C)ccc1NC(=O)c1ccncc1	1.0	1.3	-1.0	4.5	3.8	.	.
CC(=O)OC[C@H]1O[C@@H](n2ccc(=O)[nH]c2=S)C(OC(C)=O)C1OC(C)=O (stereo not given in full)	9.8*	2.2	3.8	-8.2	-8.0	-0.4	0.8
CC(=O)c1ccc(N2CCN(S(=O)(=O)c3cccc4nsnc34)CC2)cc1	10.0*	5.5	3.0	8.9	9.8	-1.7	3.3
COc1ccc(OC)c(NC(=O)COC(=O)C2CCCCC2)c1	10.4*	12.2*	5.3	4.3	-5.8	-1.7	0.8
O=C1CC(CC(=O)N/N=C/c2ccccc2[N+](=O)[O-])=NN1	12.6*	-0.9	-4.5	-2.9	-3.7	-4.8	-0.8
O=[N+]([O-])c1ccc(N2CCN(Cc3ccc([N+](=O)[O-])o3)CC2)cc1	9.8*	-0.2	13.7	6.3	-2.9	0.7	1.7
CC(C)=CCC[C@@]1(C(=O)O)[C@@H]2C/C=C(\C)CC/C=C(\C)CC[C@H]1[C@]1(CC2)CO1	1.2	-1.2	.	.	-6.3	.	.
CN(CC(=O)NCc1ccccc1)Cc1cccc(F)c1	11.5*	4.7	3.6	-6.1	11.8	-6.3	-3.4
Cc1ccc([C@H]2N[C@]3(CCCN(Cc4ccco4)C3=O)[C@H]3C(=O)N(Cc4ccccc4)C(=O)[C@@H]23)cc1	12.2*	3.2	2.9	7.5	-10.6	-0.3	-3.8
O=C(c1ccc(Cl)c(Cl)c1)N1CCC(Oc2cccnc2)CC1	-0.2	2.0	.	.	0.8	.	.
C=CCN1C(=O)[C@@H](CC(=O)NCc2cccc3ccccc23)[C@]2(C(=O)OCC)CCCCC/C=C/12	2.9	6.2	.	.	-4.3	.	.
COc1ccc(/C=C/C(=O)NC(=S)NNC(=O)Cc2cccs2)cc1	-29.0	-32.8	8.3	-0.8	13.6	.	.
CCc1cc(C(=O)c2ccc(C)cc2)c(NC(=O)CCl)s1	0.4	-4.0	-1.5	3.8	-2.5	.	.
Cn1c(SCC(=O)Nc2ccccc2O)nnc1-c1ccco1	0.4	-1.2	-13.1	3.2	1.8	.	.
CCOC(=O)N1C(=O)C[C@](Sc2ccc(OC)cc2)(C(=O)N2CCN(C(C)=O)CC2)[C@H]1c1ccc(OC)cc1	0.3	2.1	.	.	2.6	.	.
O=C(CSc1ccc(Cl)cc1)N1CCN(c2c(Cl)cccc2[N+](=O)[O-])CC1	1.1	-3.7	2.6	-6.8	-4.0	.	.
Cc1cc(C)c(S(=O)(=O)c2ccccc2Cl)c(Cl)n1	-6.6	-2.4	-1.0	-20.9	-4.2	.	.
O=C(NC1CCCCC1)C(c1cccnc1)N(C(=O)c1csnn1)c1ccccc1 (stereo not given)	-2.1	-6.1	-16.3	-1.0	5.6	.	.
SMILES	PLC-gamma1 inh	PLCb3 inh	ASAP1 inh	ARFGAP1 inhibitor	HGIII-sPLA2 inh	PLCg1 ctr	PLCbeta3 conf
O=C(O)CCC(=O)OCC1CCCCC1	9.8*	3.9	-5.0	-6.8	-1.1	-5.5	-0.6
FC(F)(F)c1ccccc1Cc1c(-c2ccco2)nc2c3ccccc3ccn12	-21.5	-31.8	-2.9	-0.9	1.0	.	.
COc1ccc(/C=C/C(=O)O)cc1S(=O)(=O)N1CCc2ccccc2C1	3.9	-1.2	-8.6	1.0	-3.0	.	.
Cc1cccc2sc(NNC(=O)C3COc4ccccc4O3)nc12 (stereo not given)	-8.8	-15.7	-8.9	3.2	12.7	.	.
CC(C)(C)c1ccc(-c2nnc(SCC3CCCCO3)n2-c2ccc(Cl)cc2)cc1 (stereo not given)	1.1	2.7	.	.	-11.9	.	.
CCN(CC)C(=O)CC[C@H]1CC[C@]2(CCCN(C(=O)C(C)(C)C)C2)O1	1.1	6.0	.	.	4.2	.	.
Cc1ccc(O)c(-c2cc(C(=O)Nc3cccnc3)[nH]n2)c1	10.8*	-30.3	10.0	-4.3	-23.6	1.1	2.8
CN(C)CCCNc1nc(N)c([N+](=O)[O-])c(NCc2ccccc2)n1	9.7*	-0.8	-5.8	6.8	-5.9	-1.4	1.1
C#CCN1CC(N(C)CCOC(=O)c2ccc(OC)c(OC)c2)CS1(=O)=O (stereo not given)	-0.1	-1.9	.	.	15.5	.	.
CNc1ncc(C(=O)C(C)(C)C)s1	11.4*	6.6	13.6	11.8	6.5	1.6	5.5
O=C(Cn1nc(CNc2ccc(Br)cc2)[n+]2c1CCCCC2)c1ccc([N+](=O)[O-])cc1	9.8*	2.6	-2.1	11.9	1.0	1.1	3.4
O=C(O)CCCn1cc(NC(=O)COc2ccccc2)cn1	11.3*	-1.4	-8.7	5.6	-0.9	-1.1	2.1
CCOC(=O)CN1C(=O)c2ccccc2C1=O	-0.5	2.5	-5.3	-11.6	-3.8	.	.
c1cn2c(NC3CCCCC3)c(-c3ccc(SC4CCCCC4)cc3)nc2cn1	-245.5	-356.1	-9.1	10.7	-2.5	.	.
O=C(Nc1cccc(S(=O)(=O)c2cccc(NC(=O)c3ccco3)c2)c1)c1ccco1	14.9*	9.8	22.3	-1.0	-34.6	-11.6	-7.8
CCCCC[n+]1cccc2c3ccccc3ccc21	-209.8	-228.1	-9.9	4.2	1.6	.	.
O=S(=O)(C/C(=C/CO)S(=O)(=O)c1ccccc1)c1ccccc1	9.7*	4.2	6.1	13.0	9.3	-3.5	0.6
COc1ccc(C(=O)c2[nH]c(N)c(C(=O)c3ccccc3)c2-c2ccc(OC)c(OC)c2)cc1	-4.7	-4.8	.	.	9.2	.	.
COC(=O)CSc1nnc(-c2ccc(NS(=O)(=O)c3ccc(Cl)s3)cc2)o1	-2.2	-2.9	.	.	-29.6	.	.
